As usually defined, the Ki is the dissociation constant of the complex between target and ligand, obtained from inhibition or displacement. A low value points to tighter binding. The term pKi denotes the Ki on a negative log10 scale, so that one unit is a factor of ten. A low value points to a high Ki.

These results are taken from ChEMBL document CHEMBL2311400, “Synthesis and biological evaluation of 4-(aminomethyl)-1-hydroxypyrazole analogues of muscimol as γ-aminobutyric acid(a) receptor agonists” (J Med Chem, 2013).

Experiment [1] has as its target T1, Gamma-aminobutyric acid receptor subunit rho-1 (Homo sapiens, UniProt P24046). Put plainly: Agonist activity at human GABAA rho1 receptor expressed in TSA201 cells after 1 min by FLIPR assay. The class given is cell-based. In a few lines: (§1)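 tsA201 cells transfected with 5 μg human ρ1 cDNA, then plated on poly-D-lysine plates for 16–24 h. Loaded with FLIPR membrane potential blue dye in Krebs buffer (pH 7.4), 30 min at 37 °C. Emission at 560 nm (excitation 530 nm) recorded before and up to 1 min after agonist addition. Curves fitted from ΔFU; duplicate, at least three times.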

Experiment [2] addresses T1, Gamma-aminobutyric acid receptor subunit rho-1. Put plainly: Agonist activity at human GABAA rho1 receptor expressed in TSA201 cells after 1 min by FLIPR assay relative to GABA. The class given is cell-based. In a few lines: as §1
For experiment [3], the target named is T2, GABA-A receptor; alpha-1/beta-2/gamma-2 (Homo sapiens) (UniProt P14867+P47870+P18507). Kind of experiment: Agonist activity at human GABAA alpha1beta2gamma2S receptor expressed in HEK293 cells by patch clamp electrophysiology assay relative to GABA. The class given is cell-based. Background: Patch clamp records ionic current or voltage across a cell membrane.

The target in experiment [4] is T2, GABA-A receptor; alpha-1/beta-2/gamma-2 (Homo sapiens). Put plainly: Agonist activity at human GABAA alpha1beta2gamma2S receptor expressed in TSA201 cells after 1 min by FLIPR assay relative to GABA. The class given is cell-based. Put shortly: (§2)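 tsA201 cells transfected with 1 μg α (1, 2, 3 or 5), 1 μg β2 and 3 μg γ2S cDNA (Polyfect). Cells replated onto poly-D-lysine plates and assayed 16–24 h later. Loaded with FMP blue dye in Krebs buffer pH 7.4 for 30 min at 37 °C. Fluorescence (ex 530/em 560 nm) read before and up to 1 min after agonist addition. ΔFU concentration-response curves; duplicate, ≥3 experiments.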

Experiment [5] deals with T3, GABA-A receptor; alpha-1/beta-2/gamma-2 (Homo sapiens, UniProt P14867+P18507+P47870).
T3 sequence (P14867 whole entry): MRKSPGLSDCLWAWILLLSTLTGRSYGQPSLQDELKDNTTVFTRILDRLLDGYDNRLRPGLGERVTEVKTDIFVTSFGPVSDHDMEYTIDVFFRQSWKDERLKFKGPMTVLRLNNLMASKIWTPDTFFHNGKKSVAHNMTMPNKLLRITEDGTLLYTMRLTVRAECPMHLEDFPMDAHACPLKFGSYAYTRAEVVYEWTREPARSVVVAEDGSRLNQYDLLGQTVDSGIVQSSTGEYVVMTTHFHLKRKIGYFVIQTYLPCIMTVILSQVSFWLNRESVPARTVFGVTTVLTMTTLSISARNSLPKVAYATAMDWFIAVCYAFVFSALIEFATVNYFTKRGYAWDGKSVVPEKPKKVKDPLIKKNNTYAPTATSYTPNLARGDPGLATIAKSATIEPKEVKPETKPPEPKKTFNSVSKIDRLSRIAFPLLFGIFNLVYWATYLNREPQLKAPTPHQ
T3 sequence (P47870 whole entry): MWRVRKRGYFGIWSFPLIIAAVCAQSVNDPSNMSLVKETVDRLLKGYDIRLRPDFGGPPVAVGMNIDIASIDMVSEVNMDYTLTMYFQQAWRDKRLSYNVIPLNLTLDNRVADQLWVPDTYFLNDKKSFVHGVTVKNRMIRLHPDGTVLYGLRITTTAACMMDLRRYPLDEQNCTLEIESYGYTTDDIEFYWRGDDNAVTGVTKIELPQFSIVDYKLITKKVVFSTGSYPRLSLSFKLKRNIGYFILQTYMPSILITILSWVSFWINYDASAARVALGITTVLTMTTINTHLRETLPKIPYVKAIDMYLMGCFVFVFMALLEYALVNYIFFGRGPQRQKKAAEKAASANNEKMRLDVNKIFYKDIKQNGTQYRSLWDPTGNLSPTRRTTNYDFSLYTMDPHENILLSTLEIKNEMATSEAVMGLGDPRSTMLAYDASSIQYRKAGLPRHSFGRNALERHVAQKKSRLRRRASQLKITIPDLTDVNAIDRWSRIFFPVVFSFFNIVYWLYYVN
T3 sequence (P18507 whole entry): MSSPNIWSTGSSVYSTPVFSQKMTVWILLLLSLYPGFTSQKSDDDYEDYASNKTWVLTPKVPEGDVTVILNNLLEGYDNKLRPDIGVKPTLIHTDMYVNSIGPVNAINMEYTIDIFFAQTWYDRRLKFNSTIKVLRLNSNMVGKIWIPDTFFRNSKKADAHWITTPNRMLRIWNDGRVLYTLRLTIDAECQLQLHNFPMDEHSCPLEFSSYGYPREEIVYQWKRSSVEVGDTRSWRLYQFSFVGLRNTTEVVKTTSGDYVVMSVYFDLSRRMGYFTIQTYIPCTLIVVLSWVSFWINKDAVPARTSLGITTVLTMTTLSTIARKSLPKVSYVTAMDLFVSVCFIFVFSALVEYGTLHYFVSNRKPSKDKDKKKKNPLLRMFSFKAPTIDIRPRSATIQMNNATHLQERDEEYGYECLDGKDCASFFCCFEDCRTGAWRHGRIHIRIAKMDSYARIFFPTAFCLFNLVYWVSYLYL
Put plainly: Agonist activity at human GABAA alpha1beta2gamma2S receptor expressed in TSA201 cells after 1 min by FLIPR assay. The class given is cell-based. In a few lines:
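tsA201 cells transfected with 1 μg α (1, 2, 3 or 5), 1 μg β2 and 3 μg γ2S cDNA (Polyfect). Cells replated onto poly-D-lysine plates and assayed 16–24 h later. Loaded with FMP blue dye in Krebs buffer pH 7.4 for 30 min at 37 °C.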

The nature of experiment [6]: Displacement of [3H]muscimol from GABAA receptor in rat synaptic membrane after 60 mins by scintillation counting analysis. Format: cell membranes. In a few lines: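 Membranes from cortex and central hemispheres of male SPRD rat brains, washed repeatedly in 50 mM Tris-HCl pH 7.4. 70–80 μg protein per well incubated with [3H]muscimol. Separated by GF/C filtration with ice-cold buffer washes; bound radioactivity counted by scintillation. Nonspecific binding defined with 1.0 mM GABA.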
A general note: Loss of bound radioactivity is the signal in a displacement assay; it reports binding, not function.

Experiment [7] deals with T1, Gamma-aminobutyric acid receptor subunit rho-1. Put plainly: Agonist activity at human GABAA rho1 receptor expressed in HEK293 cells by patch clamp electrophysiology assay. The class given is cell-based. In a few lines:
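Human ρ1 (pCDNA3) co-transfected with a GFP plasmid into HEK 293 cells. Whole-cell voltage clamp at −60 mV, 40–72 h after transfection, room temperature (20–22 °C). Extracellular solution pH 7.35; intrapipette solution with KCl 140 mM, EGTA 10 mM, MgATP 2 mM, pH 7.3.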

A short description of experiment [8]: Agonist activity at human GABAA alpha5beta2gamma2S receptor expressed in TSA201 cells after 1 min by FLIPR assay. Format: cell-based. The conditions noted are these: tsA201, 1 min.
In experiment [9] the target is GABA A receptor alpha-3/beta-2/gamma-2 (Homo sapiens) (UniProt P47870+P18507+P34903). Put plainly: Agonist activity at human GABAA alpha3beta2gamma2S receptor expressed in TSA201 cells after 1 min by FLIPR assay relative to GABA. Format: cell-based. Put shortly: as §2
The target in experiment [10] is GABA A receptor alpha-2/beta-2/gamma-2 (Homo sapiens) (UniProt P47870+P18507+P47869). Kind of experiment: Agonist activity at human GABAA alpha2beta2gamma2S receptor expressed in TSA201 cells after 1 min by FLIPR assay relative to GABA. The class given is cell-based. Put shortly:
as §2

T1 sequence (P24046 whole entry): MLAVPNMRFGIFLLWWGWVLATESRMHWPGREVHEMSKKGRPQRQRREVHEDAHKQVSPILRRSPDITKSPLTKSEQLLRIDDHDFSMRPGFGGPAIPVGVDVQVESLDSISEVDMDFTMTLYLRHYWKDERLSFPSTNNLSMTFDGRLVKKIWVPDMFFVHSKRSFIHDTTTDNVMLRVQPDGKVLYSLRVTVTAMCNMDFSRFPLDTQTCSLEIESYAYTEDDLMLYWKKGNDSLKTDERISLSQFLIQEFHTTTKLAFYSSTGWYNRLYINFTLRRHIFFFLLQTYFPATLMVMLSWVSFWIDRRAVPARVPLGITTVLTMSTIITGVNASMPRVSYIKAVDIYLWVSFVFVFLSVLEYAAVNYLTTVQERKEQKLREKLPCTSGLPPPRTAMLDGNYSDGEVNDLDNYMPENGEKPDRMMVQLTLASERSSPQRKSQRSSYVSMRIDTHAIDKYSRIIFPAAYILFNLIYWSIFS

Turning to `NCc1cnn(O)c1`, the EC50 is 3100 nM in experiment [1]; 13000 nM in experiment [5]; 55000 nM in experiment [7]; 780 nM in experiment [8] (read-out: EC50); 794 nM in experiment [8] (read-out: pEC50 (converted)). In addition, the Rmax was 77% in experiment [2]; 69% in experiment [3]; 77% in [4]; 77% in experiment [9]; 77% in experiment [10]. In [6], this molecule gave a Ki of 220 nM. The negative logarithm of the Ki (pKi) in experiment [6] is 6.68.
